Laboratory results taken from ChEMBL document CHEMBL1772955, “Synthesis, metabolic stability and antiviral evaluation of various alkoxyalkyl esters of cidofovir and 9-(S)-[3-hydroxy-2-(phosphonomethoxy)propyl]adenine” (Bioorg Med Chem, 2011).

Legend:
[1] = Selectivity index, ratio of CC50 for human HFF cells to EC50 for Vaccinia virus Copenhagen; type: toxicity, cell-based; details: read-out: Ratio CC50/EC50
[2] = Selectivity index, ratio of CC50 for human HFF cells to EC50 for Cowpox virus (Brighton Red); type: toxicity, cell-based; details: read-out: Ratio CC50/EC50
[3] = Selectivity index, ratio of CC50 for african green monkey BSC1 cells to EC50 for Ectromelia virus Moscow; type: toxicity, cell-based, BSC-1; details: read-out: Ratio CC50/EC50
Liver [4] = assay: Metabolic stability in human liver S9 fraction assessed as compound degradation at 10 uM after 90 mins by HPLC/MS/MS; type: ADME, subcellular; details: s9, 1.5 h
How it was run: (§1)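 Liver S9 fraction at 3 mg/mL protein in phosphate buffer, test article 1 μM or 10 μM final; 2 min equilibration at 37 °C, then reaction started with 1x NADPH regeneration system. Samples taken from time zero to 90 min into 1% ammonium hydroxide in N-propyl alcohol. Analysed by C8 HPLC with water/isopropyl alcohol (0.1% formic acid) gradient and ESI-MS. 7-Ethoxycoumarin run as positive control.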

BSC-1 = assay: (§2) Cytotoxicity against african green monkey BSC1 cells after 2 to 4 hrs by MTS assay; type: cell-based; details: chlorocebus aethiops, bsc-1
How it was run: (§3)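 BSC-1 cells (5000 per reaction) mixed with serial compound dilutions in DMEM/2% Fetal Clone II, without virus. At the set time point, MTS reagent added for 2-4 h and OD490 read. Viability taken relative to untreated cells; CC50 from concentration versus % viability plot.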

Ectromelia virus Moscow = assay: Antiviral activity against Ectromelia virus Moscow infected in african green monkey BSC1 cells after 4 to 5 days by plaque reduction assay; type: functional, organism-based; details: BSC-1
[5] = Antiviral activity against Cowpox virus (Brighton Red) infected in human HFF cells after 3 days by plaque reduction assay; type: functional, cell-based; details: 72 h
HFF = assay: Cytotoxicity against human HFF cells assessed as reduction in cell viability after 7 days by neutral red uptake assay; type: cell-based; details: 168 h
How it was run: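 Uninfected HFF cells seeded at 2.5×10^4/well and grown 24 h to monolayer. Medium replaced by MEM/2% FBS containing graded compound concentrations; 7 d incubation. Cells stained with 0.01% neutral red, absorbance at 540 nm; CC50 interpolated as 50% viability loss.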

Vaccinia virus = assay: Antiviral activity against Vaccinia virus Copenhagen infected in human HFF cells after 3 days by plaque reduction assay; type: functional, organism-based; details: Orthopoxvirus vaccinia, 72 h
[6] = Metabolic stability in human liver S9 fraction assessed as compound remaining at 1 uM after 90 mins by HPLC/MS/MS; type: ADME, subcellular; details: read-out: Stability
How it was run: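 Liver S9 (human or monkey, 3 mg/mL protein, phosphate buffer) with test article at 1 or 10 μM final, pre-equilibrated about 2 min at 37 °C. Started with 1x NADPH regeneration system, sampled 0-90 min into 1% NH4OH in n-propanol. Held cold ≥48 h, centrifuged, C8 LC (water/isopropanol, 0.1% formic acid) with ESI-MS; 7-ethoxycoumarin as activity control.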

Liver [7] = assay: Metabolic stability in human liver S9 fraction assessed as compound degradation at 1 uM after 90 mins by HPLC/MS/MS; type: ADME, subcellular; details: s9, 1.5 h; how it was run: as §1
[8] = as §2; type: cell-based, BSC-1; details: chlorocebus aethiops, BSC1 cells; how it was run: as §3
Liver [9] = type: ADME, subcellular, Cavia porcellus, S9 fraction; details: guinea pig, s9, 1.5 h, 10 µM
Liver [10] = assay: Metabolic stability in human liver S9 fraction assessed as compound disappearance at 1 uM after 90 mins by HPLC/MS/MS; type: ADME, subcellular; details: s9, 1.5 h; how it was run: as §1
Liver [11] = assay: Metabolic stability in human liver S9 fraction assessed as compound disappearance at 10 uM after 90 mins by HPLC/MS/MS; type: ADME, subcellular; details: s9, 1.5 h; how it was run: as §1
Liver [12] = type: ADME, subcellular, S9 fraction; details: rat, s9, 1.5 h, 1 µM
Liver [13] = type: ADME, subcellular, S9 fraction; details: rat, s9, 1.5 h, 10 µM
Liver [14] = type: ADME, subcellular, Cavia porcellus, S9 fraction; details: guinea pig, s9, 1.5 h, 1 µM

SMILES	selectivity ratio [1]	selectivity ratio [2]	selectivity ratio [3]	Stability (Liver [4])	CC50 (BSC-1)	EC50 (Ectromelia virus Moscow)	EC50 [5]	CC50 (HFF)	EC50 (Vaccinia virus)	remaining at 1.5 h, 1 µM [6]	Stability (Liver [7])	CC50 [8]	Stability (Liver [9])	Stability (Liver [10])	Stability (Liver [11])	Stability (Liver [12])	Stability (Liver [13])	Stability (Liver [14])
CC(C)CCCCCCCCCCCCCCOCCCOP(=O)(O)CO[C@H](CO)Cn1cnc2c(N)ncnc21	285	285	266	Stable	11.7 µM	44 nM	40 nM	11.4 µM	40 nM	91.3%	Stable							
CC(C)CCCCCCCCCCCCCCOCCCOP(=O)(O)CO[C@H](CO)Cn1ccc(N)nc1=O	75	150	1810		78 µM	43 nM	100 nM	15 µM	200 nM									
Nc1ccn(C[C@@H](CO)OCP(=O)(O)OCCCOCCCCCCCCCCCCCCC2CC2)c(=O)n1	187	112	100		74 µM	740 nM	500 nM	56 µM	300 nM	88%								
CCCCCCCCCCCCCCCCCCOC[C@@H](COP(=O)(O)CO[C@H](CO)Cn1ccc(N)nc1=O)OCc1ccccc1	118	157	1100			30 nM	300 nM	47 µM	400 nM	92.3%		35 µM						
CC(C)CCCCCCCCCCCCOCCCOP(=O)(O)CO[C@H](CO)Cn1ccc(N)nc1=O	123	123	210		82 µM	390 nM	300 nM	37 µM	300 nM									
CC(C)CCCCCCCCCCCOCCCOP(=O)(O)CO[C@H](CO)Cn1ccc(N)nc1=O	44	55	234		82 µM	350 nM	800 nM	44 µM	1000 nM									
C=CCCCCCCCCCCCCCCOCCOP(=O)(O)CO[C@H](CO)Cn1cnc2c(N)ncnc21	85	85	7.2	Unstable	2.32 µM	320 nM	20 nM	1.7 µM	20 nM		Unstable							
CCCCCCCCCCCCCCCCOCCOP(=O)(O)CO[C@H](CO)Cn1cnc2c(N)ncnc21	156	156	289		40.5 µM	140 nM	90 nM	14 µM	90 nM									
CC(C)CCCCCCCCCCCCCCOCCOP(=O)(O)CO[C@H](CO)Cn1cnc2c(N)ncnc21	250	250	5960		59.6 µM	10 nM	10 nM	2.5 µM	10 nM									
CCCCCCCCCCCCCCCCOCCCOP(=O)(O)CO[C@H](CO)Cn1cnc2c(N)ncnc21	280	140	1280	Stable	84.7 µM	66 nM	20 nM	2.8 µM			Stable							
CCCCCCCCCCCCCCCCOCCCOP(=O)(O)CO[C@H](CO)Cn1ccc(N)nc1=O [BRINCIDOFOVIR]	313	125	202		25.3 µM	125 nM	200 nM	25 µM		83.3%			Stable	Stable	Stable	Stable	Stable	Stable
